In ChEMBL document CHEMBL3603803, “Design and synthesis of dithiocarbamate linked β-carboline derivatives: DNA topoisomerase II inhibition with DNA binding and apoptosis inducing ability” (Bioorg Med Chem, 2015):
Active and inactive are the calls of the source. The calls are words filed in the database; no cut-off is given here.

How the values were obtained:
[1] = biological target: DNA topoisomerase II (Homo sapiens) (UniProt P11388+Q02880); experiment: Interfacial poisoning activity at DNA-topoisomerase 2 (unknown origin) using catenated kDNA as substrate assessed as linear DNA formation at 1 to 100 uM after 30 mins by agarose gel electrophoresis; assay type: protein assay
Method in brief: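 Catenated DNA incubated with topo II and compound at 1, 10 and 100 µM; gel products scored for linear DNA (poison type) versus nicked circular/relaxed DNA retained in wells (catalytic inhibitor type); etoposide at 1, 10, 100 µM as control.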

MCF7 = experiment: Cytotoxicity against human MCF7 cells after 48 hrs by MTT assay; assay type: functional, cell-based; details: MCF7, 48 h
Method in brief: (§1)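 Human cancer cell lines (A549 lung, MCF-7 breast, DU-145 prostate, HeLa cervical) exposed to compounds for 48 h; 50% inhibitory concentration derived, average of three individual experiments; doxorubicin reference agent.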

DU-145 [2] = experiment: Cytotoxicity against human DU145 cells after 48 hrs by MTT assay; assay type: functional, cell-based; details: DU-145, 48 h; method in brief: as §1
HeLa = experiment: Cytotoxicity against human HeLa cells after 48 hrs by MTT assay; assay type: functional, cell-based; method in brief: as §1
A549 = experiment: Cytotoxicity against human A549 cells after 48 hrs by MTT assay; assay type: functional, cell-based; details: A549, 48 h; method in brief: as §1
DU-145 [3] = experiment: Cell cycle arrest in human DU145 cells assessed as accumulation at G2/M phase at 1 uM after 48 hrs by propidium iodide staining-based flow cytometric analysis (reference value: 1.97%); assay type: functional
DU-145 [4] = experiment: Induction of apoptosis in human DU145 cells assessed as viable cells at 1 uM after 48 hrs by annexin V-FITC/propidium iodide staining-based flow cytometric analysis (reference value: 97.95%); assay type: functional; details: DU-145, 48 h, read-out: Activity
DU-145 [5] = experiment: Cell cycle arrest in human DU145 cells assessed as accumulation at subG1 phase at 1 uM after 48 hrs by propidium iodide staining-based flow cytometric analysis (reference value: 6.52%); assay type: functional
DU-145 [6] = experiment: Cell cycle arrest in human DU145 cells assessed as accumulation at G0/G1 phase at 1 uM after 48 hrs by propidium iodide staining-based flow cytometric analysis (reference value: 85.94%); assay type: functional
DU-145 [7] = experiment: Cell cycle arrest in human DU145 cells assessed as accumulation at S phase at 0.5 uM after 48 hrs by propidium iodide staining-based flow cytometric analysis (reference value: 4.02%); assay type: functional
Calf thymus DNA [8] = experiment: Stabilization of calf thymus DNA at 1:1 DNA to compound molar ratio by CD spectroscopic analysis; assay type: nucleic-acid assay; details: Bos taurus
Method in brief: (§2)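 CD spectra of CT-DNA with compound added at 10 µM to equal CT-DNA concentration (1:1), then raised to 1:2 DNA:ligand; positive band at 275 nm monitored.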

DU-145 [9] = experiment: Induction of apoptosis in human DU145 cells assessed as viable cells at 0.5 uM after 48 hrs by annexin V-FITC/propidium iodide staining-based flow cytometric analysis (reference value: 97.95%); assay type: functional; details: DU-145, 48 h, read-out: Activity
DU-145 [10] = experiment: Induction of apoptosis in human DU145 cells assessed as wrinkled cells at 0.5 uM after 48 hrs by Hoechst 33258 staining-based confocal microscopic analysis; assay type: functional, cell-based
Method in brief: (§3)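 Hoechst H33258 staining of treated DU-145 cells at 0.5 µM; apoptotic cells (apoptotic bodies, condensation, nuclear fragmentation) counted by manual field quantification under the microscope, compared with control.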

DU-145 [11] = experiment: Induction of apoptosis in human DU145 cells assessed as late apoptotic cells at 0.5 uM after 48 hrs by annexin V-FITC/propidium iodide staining-based flow cytometric analysis (reference value: 1.52%); assay type: functional
DU-145 [12] = experiment: Cell cycle arrest in human DU145 cells assessed as accumulation at G0/G1 phase at 0.5 uM after 48 hrs by propidium iodide staining-based flow cytometric analysis (reference value: 85.94%); assay type: functional
Calf thymus DNA [13] = experiment: Induction of DNA intercalation of calf thymus DNA at 1 uM by UV-vis spectrophotometric analysis; assay type: nucleic-acid assay; details: Bos taurus
DU-145 [14] = experiment: Induction of apoptosis in human DU145 cells assessed as late apoptotic cells at 1 uM after 48 hrs by annexin V-FITC/propidium iodide staining-based flow cytometric analysis (reference value: 1.52%); assay type: functional
DU-145 [15] = experiment: Induction of apoptosis in human DU145 cells assessed as necrotic cells at 0.5 uM after 48 hrs by annexin V-FITC/propidium iodide staining-based flow cytometric analysis (reference value: 0.1%); assay type: functional
Calf thymus DNA [16] = experiment: Induction of DNA intercalation of calf thymus DNA at 10 uM by spectrofluorimetric analysis; assay type: nucleic-acid assay; details: Bos taurus
Method in brief: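 Fluorescence titration: CT-DNA added to compound solution and quenching of compound emission peak monitored (617 or 567 nm, depending on compound).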

Calf thymus DNA [17] = experiment: Stabilization of calf thymus DNA at 1:2 DNA to compound molar ratio by CD spectroscopic analysis; assay type: nucleic-acid assay; details: Bos taurus; method in brief: as §2
DU-145 [18] = experiment: Cell cycle arrest in human DU145 cells assessed as accumulation at G2/M phase at 0.5 uM after 48 hrs by propidium iodide staining-based flow cytometric analysis (reference value: 1.97%); assay type: functional
DU-145 [19] = experiment: Induction of apoptosis in human DU145 cells assessed as early apoptotic cells at 0.5 uM after 48 hrs by annexin V-FITC/propidium iodide staining-based flow cytometric analysis (reference value: 0.43%); assay type: functional
DU-145 [20] = experiment: Cell cycle arrest in human DU145 cells assessed as accumulation at S phase at 1 uM after 48 hrs by propidium iodide staining-based flow cytometric analysis (reference value: 4.02%); assay type: functional
DU-145 [21] = experiment: Cell cycle arrest in human DU145 cells assessed as accumulation at subG1 phase at 0.5 uM after 48 hrs by propidium iodide staining-based flow cytometric analysis (reference value: 6.52%); assay type: functional
Calf thymus DNA [22] = experiment: Binding affinity to calf thymus DNA surface at 1 uM by UV-vis spectrophotometric analysis; assay type: nucleic-acid assay; details: Bos taurus
DU-145 [23] = experiment: Induction of apoptosis in human DU145 cells assessed as early apoptotic cells at 1 uM after 48 hrs by annexin V-FITC/propidium iodide staining-based flow cytometric analysis (reference value: 0.43%); assay type: functional
DU-145 [24] = experiment: Induction of apoptosis in human DU145 cells assessed as DNA fragmented cells at 0.5 uM after 48 hrs by Hoechst 33258 staining-based confocal microscopic analysis; assay type: functional, cell-based; method in brief: as §3
DU-145 [25] = experiment: Induction of apoptosis in human DU145 cells assessed as necrotic cells at 1 uM after 48 hrs by annexin V-FITC/propidium iodide staining-based flow cytometric analysis (reference value: 0.1%); assay type: functional

`COc1cc([C@@H]2c3cc4c(cc3[C@@H](O[C@@H]3O[C@@H]5CO[C@@H](C)O[C@H]5[C@H](O)[C@H]3O)[C@H]3COC(=O)[C@H]23)OCO4)cc(OC)c1O` was tested, and the Activity [1] was “Active”.

With `COc1cc(-c2nc(CN)cc3c2[nH]c2ccccc23)cc(OC)c1OC` the IC50 (MCF7) was 18.6 µM, the IC50 (DU-145 [2]) was 18.3 µM and the IC50 (HeLa) was 21.7 µM. The IC50 (A549) was 15.1 µM.

`C=CCSC(=S)NCc1cc2c([nH]c3ccccc32)c(-c2ccc(OC)cc2)n1` was tested, and the IC50 (MCF7) was 38.8 µM, the IC50 (DU-145 [2]) was 46.7 µM and the IC50 (HeLa) was 59.1 µM. It also gave an IC50 (A549) of 51.4 µM.

Molecule `CSC(=S)NCc1cc2c3ccccc3n(C)c2c(-c2ccc(C(F)(F)F)cc2)n1` has an Activity (DU-145 [3]) of 5.36%, a viability at 1 µM (DU-145 [4]) of 75% and an IC50 (MCF7) of 1.09 µM. It also gave an Activity (DU-145 [5]) of 18.6%, an Activity (DU-145 [6]) of 70.81% and an Activity (DU-145 [7]) of 5.18%. For the same molecule, the Activity (Calf thymus DNA [8]) was “Active”, the viability at 0.5 µM (DU-145 [9]) was 81.5% and the IC50 (DU-145 [2]) was 0.79 µM. For the same molecule, the IC50 (HeLa) was 1.47 µM, the Activity (DU-145 [10]) was “Active” and the IC50 (A549) was 3.54 µM. For the same molecule, the Activity (DU-145 [11]) was 13.7%, the Activity (DU-145 [12]) was 78.9% and the Activity (Calf thymus DNA [13]) was “Active”. The Activity (DU-145 [14]) was 21.19%, the Activity (DU-145 [15]) was 0.93% and the Activity (Calf thymus DNA [16]) was “Active”. For the same molecule, the Activity (Calf thymus DNA [17]) was “Active”, the Activity (DU-145 [18]) was 3.73% and the Activity (DU-145 [19]) was 3.82%. For the same molecule, the Activity (DU-145 [20]) was 5.31%, the Activity (DU-145 [21]) was 10.12% and the Activity (Calf thymus DNA [22]) was “Active”. The Activity (DU-145 [23]) was 2.18%, the Activity (DU-145 [24]) was “Active” and the Activity (DU-145 [25]) was 1.65%. For the same molecule, the Activity [1] was “Active”.

With `COc1ccc(-c2nc(CNC(=S)SCc3ccccc3)cc3c2[nH]c2ccccc23)cc1` the IC50 (MCF7) was 10 µM, the IC50 (DU-145 [2]) was 13.8 µM and the IC50 (HeLa) was 24.1 µM. The IC50 (A549) was 17.7 µM.

`C=CCSC(=S)NCc1cc2c([nH]c3ccccc32)c(-c2ccc(F)cc2)n1` gave an IC50 (MCF7) of 6.6 µM, an IC50 (DU-145 [2]) of 3.98 µM and an IC50 (HeLa) of 4.46 µM. The IC50 (A549) was 16.7 µM.

In the case of `Cn1c2ccccc2c2cc(CNC(=S)SCc3ccccc3)nc(-c3ccc(C(F)(F)F)cc3)c21`, the IC50 (MCF7) is reported as 4.31 µM, the IC50 (DU-145 [2]) is reported as 2.08 µM and the IC50 (HeLa) is reported as 4.78 µM. For the same molecule, the IC50 (A549) was 5.12 µM.

`CSC(=S)NCc1cc2c3ccccc3n(C)c2c(-c2ccc(F)cc2)n1` showed an IC50 (MCF7) of 1.86 µM, an IC50 (DU-145 [2]) of 1.45 µM and an IC50 (HeLa) of 2.39 µM. For the same molecule, the IC50 (A549) was 5.62 µM.

For `NCc1cc2c([nH]c3ccccc32)c(-c2ccc(C(F)(F)F)cc2)n1`, the IC50 (MCF7) was 12 µM, the IC50 (DU-145 [2]) was 9.12 µM and the IC50 (HeLa) was 15.8 µM. For the same molecule, the IC50 (A549) was 15.8 µM.

`Cn1c2ccccc2c2cc(CN)nc(-c3ccc(F)cc3)c21` was tested, and the IC50 (MCF7) was 16.6 µM, the IC50 (DU-145 [2]) was 10 µM and the IC50 (HeLa) was 20.5 µM. For the same molecule, the IC50 (A549) was 19.5 µM.

`C=CCSC(=S)NCc1cc2c3ccccc3n(C)c2c(-c2ccc(F)cc2)n1` showed an IC50 (MCF7) of 3.01 µM, an IC50 (DU-145 [2]) of 2.88 µM and an IC50 (HeLa) of 2.57 µM. The IC50 (A549) was 6.02 µM.

For `COc1cc(-c2nc(CNC(=S)SCc3ccccc3)cc3c2[nH]c2ccccc23)cc(OC)c1OC`, the IC50 (MCF7) was 25.8 µM, the IC50 (DU-145 [2]) was 17.3 µM and the IC50 (HeLa) was 14.5 µM. For the same molecule, the IC50 (A549) was 27.5 µM.

Work on `COc1cccc2c1C(=O)c1c(O)c3c(c(O)c1C2=O)C[C@@](O)(C(=O)CO)C[C@@H]3O[C@H]1C[C@H](N)[C@H](O)[C@H](C)O1` [DOXORUBICIN] yielded an IC50 (MCF7) of 0.96 µM, an IC50 (DU-145 [2]) of 1.38 µM and an IC50 (HeLa) of 2.63 µM. The IC50 (A549) was 1.58 µM.

For `C=CCSC(=S)NCc1cc2c3ccccc3n(C)c2c(-c2cc(OC)c(OC)c(OC)c2)n1`, the IC50 (MCF7) was 20.6 µM, the IC50 (DU-145 [2]) was 19.4 µM and the IC50 (HeLa) was 19.9 µM. For the same molecule, the IC50 (A549) was 18.1 µM.

For `FC(F)(F)c1ccc(-c2nc(CNC(=S)SCc3ccccc3)cc3c2[nH]c2ccccc23)cc1`, the IC50 (MCF7) was 12.3 µM, the IC50 (DU-145 [2]) was 5.88 µM and the IC50 (HeLa) was 3.98 µM. The IC50 (A549) was 9.33 µM.

For `NCc1cc2c([nH]c3ccccc32)c(-c2ccc(F)cc2)n1`, the IC50 (MCF7) was 17.9 µM, the IC50 (DU-145 [2]) was 13.8 µM and the IC50 (HeLa) was 22.5 µM. For the same molecule, the IC50 (A549) was 21.1 µM.

For `Cn1c2ccccc2c2cc(CNC(=S)SCc3ccccc3)nc(-c3ccc(F)cc3)c21`, the IC50 (MCF7) was 2.75 µM, the IC50 (DU-145 [2]) was 4.78 µM and the IC50 (HeLa) was 3.16 µM. It also gave an IC50 (A549) of 6.76 µM.
